From ChEMBL document CHEMBL3526011, “Metabolic activation of mefenamic acid leading to mefenamyl-S-acyl-glutathione adduct formation in vitro and in vivo in rat” (Drug Metab Dispos, 2012)

How the values were obtained:
[1] = Half life in rat hepatocytes; format: ADME, cell-based, Hepatocyte
Procedure, shortened: (§1)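 Authentic acyl-SG thioesters or acyl glucuronide (1 µM) incubated with rat hepatocytes (2 million cells/ml). Quenched at 0–30 min and analysed by LC-MS/MS for % remaining; average of two incubations per time point; half-life derived from the decline.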

[2] = system: Hepatocyte; assay: Drug level in rat hepatocytes treated with 100 uM MFA by reverse phase LC-MS/MS analysis; format: ADME, cell-based
Procedure, shortened: (§2)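 Rat hepatocytes at 2 million viable cells/ml in William's E (pH 7.4) at 37°C under 95% O2/5% CO2, with 100 µM MFA for up to 60 min. Quench times 0–60 min; n=3 incubations per point across three separate studies. Acyl-SG and glucuronide quenched with acidic acetonitrile plus CBZ; acyl-CoA quenched with acetonitrile plus CBZ, then hexane extraction. Positive-ion LC-MS/MS MRM; quantified from analyte/CBZ standard curves.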

[3] = system: Hepatocyte; assay: Drug level in rat hepatocytes treated with 15.6 uM MFA by LC-MS/MS analysis; format: ADME, cell-based
Procedure, shortened: (§3)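 Rat hepatocytes (2 million cells/ml, William's E pH 7.4, 37°C, 95% O2/5% CO2) incubated 10 min with MFA at 0.8–500 µM (11 levels). Quenched and processed for LC-MS/MS MRM of the acyl-SG, acyl glucuronide and acyl-CoA derivatives. Three separate experiments, n=3 incubations per concentration; mean ± S.D.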

[4] = system: Hepatocyte; assay: Drug level in rat hepatocytes treated with at 100 uM MFA by LC-MS/MS analysis in presence of 1000 uM (-)-borneol (reference value: 9.1 +/- 4.5); format: ADME, cell-based
Procedure, shortened: (§4)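 Rat hepatocytes (2 million cells/ml, 0.5 ml) with 100 µM MFA for 10 min, with or without 1000 µM (−)-borneol (glucuronidation inhibitor; DMSO stock, 0.1% v/v final in controls) or 1000 µM lauric acid (acyl-CoA formation inhibitor; aqueous stock, pH 7). Triplicate incubations; LC-MS/MS MRM; results given as nM and as % of control, mean ± S.D.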

[5] = system: Hepatocyte; assay: Drug level in rat hepatocytes treated with at 100 uM MFA by LC-MS/MS analysis in presence of 1000 uM Lauric acid (reference value: 9.1 +/- 4.5); format: ADME, cell-based; procedure, shortened: as §4
[6] = Stability in potassium phosphate buffer at 1 uM at pH 7.4 at 37 degC; format: physicochemical; settings: pH 7.4, 1 µM
Procedure, shortened: (§5)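 Acyl-CoA and acyl glucuronide (1 µM, separate incubations) in 0.1 M potassium phosphate, pH 7.4, 37°C, without GSH. Quenched at 0, 5, 8 and 15 h, n=3 per time point; % remaining determined by LC-MS/MS.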

[7] = Drug level in phosphate buffer treated with 1 uM MFA SCoA at pH 7.4 at 37 degC in presence of GSH after 60 mins; format: physicochemical; settings: pH 7.4, 1 h
Procedure, shortened: (§6)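 Acyl-CoA or acyl glucuronide (1 µM) in 0.1 M potassium phosphate, pH 7.4, 37°C, with 10 mM GSH, n=3. Quenched at 0, 15, 30, 45 and 60 min with acetonitrile/3% formic acid containing 1 µM CBZ. The acyl-SG product was measured by LC-MS/MS; mean ± S.D.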

[8] = Drug level in phosphate buffer treated with 1 uM I-SCoA at pH 7.4 at 37 degC in presence of GSH after 60 mins; format: physicochemical; settings: pH 7.4, 1 h; procedure, shortened: as §6
[9] = system: GST; assay: (§7) Stability in rat liver GST assessed as degradation at 1 uM after 30 mins relative to control; format: ADME, tissue-based; settings: rat liver GST
Procedure, shortened: (§8)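 Acyl-SG thioesters (1 µM) in 0.1 M phosphate buffer, pH 7.4, 37°C (0.2 ml), with or without rat liver GST at 3 units/ml. Duplicates per time point, quenched at 0–60 min with acidic acetonitrile plus CBZ and analysed directly by LC-MS/MS. Degradation at 30 min expressed relative to the no-GST control.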

[10] = as §7; format: ADME, tissue-based; settings: 0.5 h, 1 µM; procedure, shortened: as §8
[11] = system: Hepatocyte; assay: Retention time in rat hepatocytes treated with 100 uM MFA by positive ion LC-MS/MS analysis; format: ADME, cell-based; procedure, shortened: as §2
[12] = system: Hepatocyte; assay: Drug level in rat hepatocytes treated with 100 uM MFA after 60 mins; format: ADME, cell-based; settings: 1 h; procedure, shortened: as §2
[13] = system: Hepatocyte; assay: Drug level in cryopreserved human hepatocytes treated with 100 uM MFA at 10 mins incubation; format: ADME, cell-based
Procedure, shortened: (§9)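 Human hepatocytes, either cryopreserved 20-donor pooled or a single-donor suspension, thawed or warmed at 37°C, washed in William's E (pH 7.4, 4 mM L-glutamate). Cells at 2 million viable/ml, >95% trypan-blue viability. Incubated with 100 µM MFA at 37°C under 95% O2/5% CO2 with orbital shaking, n=3 per time point. Quench: acetonitrile/3% formic acid with CBZ internal standard; LC-MS/MS MRM.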

[14] = system: Hepatocyte; assay: Drug level in rat hepatocytes treated with 500 uM MFA by LC-MS/MS analysis; format: ADME, cell-based; procedure, shortened: as §3
[15] = system: Hepatocyte; assay: Drug level in rat hepatocytes treated with 62.5 uM MFA by LC-MS/MS analysis; format: ADME, cell-based; procedure, shortened: as §3
[16] = Half life in rat hepatocytes at 1 uM; format: ADME, cell-based, Hepatocyte; procedure, shortened: as §1
[17] = system: Hepatocyte; assay: Drug level in rat hepatocytes treated with at 100 uM MFA by LC-MS/MS analysis in presence of 1000 uM (-)-borneol (reference value: 619 +/-158); format: ADME, cell-based; procedure, shortened: as §4
[18] = system: Hepatocyte; assay: Drug level in rat hepatocytes treated with at 100 uM MFA by LC-MS/MS analysis in presence of 1000 uM Lauric acid (reference value: 619 +/-158); format: ADME, cell-based; procedure, shortened: as §4
[19] = Half life in potassium phosphate buffer at 1 uM at pH 7.4 at 37 degC; format: physicochemical; procedure, shortened: as §5
[20] = Drug level in Sprague-Dawley rat bile treated with 100 mg/kg, ip MFA after 6 hrs by LC-MS/MS analysis; format: ADME, organism-based; design: dose 100 mg/kg, route intraperitoneal; settings: in vivo
Procedure, shortened: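 Male Sprague-Dawley rats (300–330 g, n=3) with bile-duct cannulas, housed in metabolic cages; MFA 100 mg/kg i.p. in water, pH 7.0. Artificial bile-salt supplement infused via duodenal cannula at 1 ml/h. Bile collected over 6 h into phosphoric acid on wet ice, centrifuged, and the supernatant quantified by LC-MS/MS against a linear standard curve of analyte/CBZ peak-area ratios.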

[21] = system: Hepatocyte; assay: Drug level in single-donor human hepatocytes in suspension treated with 100 uM MFA at 60 mins incubation; settings: 1 h
[22] = system: Hepatocyte; assay: Drug level in human hepatocytes treated with 100 uM MFA by sensitive LC-MS/MS MRM analysis; format: ADME, cell-based; procedure, shortened: as §9
[23] = system: Hepatocyte; assay: Drug level in rat hepatocytes treated with at 100 uM MFA by LC-MS/MS analysis in presence of 1000 uM (-)-borneol (reference value: 334 +/- 76); format: ADME, cell-based; procedure, shortened: as §4
[24] = system: Hepatocyte; assay: Drug level in rat hepatocytes treated with at 100 uM MFA by LC-MS/MS analysis in presence of 1000 uM Lauric acid (reference value: 334 +/- 76); format: ADME, cell-based; procedure, shortened: as §4
[25] = Drug level in phosphate buffer treated with 1 uM MFA-1-beta-O-G at pH 7.4 at 37 degC in presence of GSH after 60 mins; format: physicochemical; settings: pH 7.4, 1 h; procedure, shortened: as §6
[26] = Increase in drug level in phosphate buffer treated with 1 uM MFA-1-beta-O-G at pH 7.4 at 37 degC in presence of GSH/rat liver GST after 60 mins
Procedure, shortened: (§10)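 Acyl-CoA or acyl glucuronide (1 µM) with 10 mM GSH in 0.1 M potassium phosphate, pH 7.4, 37°C, additionally fortified with rat liver GST (3 units/ml). Up to 60 min; acyl-SG formation measured by LC-MS/MS and compared with incubations lacking GST.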

[27] = Increase in drug level in phosphate buffer treated with 1 uM MFA-SCoA at pH 7.4 at 37 degC in presence of GSH/rat liver GST after 60 mins; procedure, shortened: as §10
[28] = Drug metabolism in rat hepatocytes assessed as MFA-SCoA at 100 uM by reverse phase LC-MS/MS analysis; format: ADME, cell-based, Hepatocyte; procedure, shortened: as §2
[29] = Drug metabolism in human hepatocytes assessed as MFA-SCoA at 100 uM by reverse phase LC-MS/MS analysis; format: ADME, cell-based, Hepatocyte
Procedure, shortened: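 MFA 100 µM with human hepatocytes (2 million viable cells/ml, William's E pH 7.4, 37°C, 95% O2/5% CO2). For the acyl-CoA thioester, quench was acetonitrile without formic acid plus CBZ, followed by hexane extraction. The aqueous layer was analysed by positive-ion LC-MS/MS MRM (m/z 991→224 and 484).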

[30] = Drug metabolism in rat hepatocytes assessed as MFA-SG at 100 uM by sensitive LC-MS/MS MRM analysis; format: ADME, cell-based, Hepatocyte; procedure, shortened: as §2
[31] = Drug metabolism in human hepatocytes assessed as MFA-SG at 100 uM by sensitive LC-MS/MS MRM analysis; format: ADME, cell-based, Hepatocyte; procedure, shortened: as §9
[32] = Drug metabolism in rat hepatocytes assessed as MFA-1-beta-O-G at 100 uM by positive ion LC-MS/MS analysis; format: ADME, cell-based, Hepatocyte; procedure, shortened: as §2
[33] = Drug metabolism in rat hepatocytes assessed as acyl migration isomers at 100 uM by positive ion LC-MS/MS analysis; format: ADME, cell-based, Hepatocyte
[34] = Drug metabolism in rat hepatocytes assessed as MFA-SCoA by LC-MS/MS analysis; format: ADME, cell-based, Hepatocyte; procedure, shortened: as §3
[35] = Drug metabolism in rat hepatocytes assessed as I-SG thioester at 100 uM at 10 mins incubation by LC-MS/MS analysis; format: ADME, cell-based, Hepatocyte
Procedure, shortened: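 Rat hepatocytes (2 million cells/ml, William's E pH 7.4, 37°C, 95% O2/5% CO2) incubated with (R)-ibuprofen 100 µM for 10 min, n=3. Quenched with acetonitrile/3% formic acid containing CBZ. The acyl-SG thioester was quantified by LC-MS/MS against a linear acyl-SG/CBZ peak-area-ratio standard curve.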

Cc1cc(CC(=O)SC[C@H](NC(=O)CC[C@H](N)C(=O)O)C(=O)NCC(=O)O)n(C)c1C(=O)c1ccc(Cl)cc1
half-life [1]: 0.8 min

Cc1cccc(Nc2ccccc2C(=O)SCCNC(=O)CCNC(=O)C(O)C(C)(C)COP(=O)(O)OP(=O)(O)OC[C@H]2O[C@@H](n3cnc4c(N)ncnc43)[C@H](O)[C@@H]2OP(=O)(O)O)c1C (some centres undefined)
Drug metabolism [2]: metabolite_detected | Drug metabolism [3]: 6 nM | Drug metabolism [4]: 8.8 nM | Drug metabolism [5]: 3.8 nM | Stability [6]: Stable

CC(C)Cc1ccc(C(C)C(=O)SC[C@H](NC(=O)CC[C@H](N)C(=O)O)C(=O)NCC(=O)O)cc1 (some centres undefined)
half-life [1]: 4 min | Drug metabolism [7]: 440 nM | Drug metabolism [8]: 440 nM | metabolised at 0.5 h, 1 µM [9]: 11%

N[C@@H](CCC(=O)N[C@@H](CSC(=O)Cc1ccccc1Nc1c(Cl)cccc1Cl)C(=O)NCC(=O)O)C(=O)O
half-life [1]: 1 min | Stability [10]: Unstable

Cc1cccc(Nc2ccccc2C(=O)O[C@@H]2O[C@H](C(=O)O)[C@@H](O)[C@H](O)[C@H]2O)c1C
Retention_time [11]: 11 min | Drug metabolism [12]: 1560 nM | Drug metabolism [13]: 3.5 µM | Drug metabolism [14]: 460 nM | Drug metabolism [15]: 700 nM | half-life at 1 µM [16]: > 60 min | Drug metabolism [17]: 55.1 nM | Drug metabolism [18]: 198 nM | half-life at 1 µM [19]: 990 min | Drug uptake [20]: 2000 µg | Drug metabolism [21]: 18.6 µM

Cc1cccc(Nc2ccccc2C(=O)SC[C@H](NC(=O)CC[C@H](N)C(=O)O)C(=O)NCC(=O)O)c1C
Drug metabolism [2]: metabolite_detected | Drug metabolism [22]: metabolite_detected | Drug metabolism [12]: 50 nM | Drug metabolism [13]: 0.001 µM | Drug metabolism [14]: 230 nM | Drug metabolism [23]: 387 nM | Drug metabolism [24]: 113 nM | Drug metabolism [7]: 208 nM | Drug metabolism [25]: 2.7 nM | fold change (FC) [26]: 6 | fold change (FC) [27]: 1.3 | Drug uptake [20]: 17.4 µg

Cc1cccc(Nc2ccccc2C(=O)O)c1C [MEFENAMIC ACID]
Drug metabolism [28]: metabolite_detected | Drug metabolism [29]: metabolite_not_detected | Drug metabolism [30]: metabolite_detected | Drug metabolism [31]: metabolite_detected | Drug metabolism [32]: metabolite_detected | Drug metabolism [33]: metabolite_not_detected | Drug metabolism [34]: Dose-dependent effect | Drug metabolism [35]: 3 nM | Drug uptake [20]: 4 µg
